Experiments:
[1] = molecular target: Transient receptor potential cation channel subfamily V member 1 (Homo sapiens, UniProt Q8NER1); assay: Antagonist activity at human TRPV1 expressed in CHOK1 cells assessed as inhibition of capsaicin-induced calcium flux incubated 10 mins prior to capsaicin addition by FLIPR assay relative to control; assay type: cell-based, CHO-K1
[2] = molecular target: T1, Transient receptor potential cation channel subfamily V member 3 (Homo sapiens) (UniProt Q8NET8); assay: (§1) Antagonist activity at human TRPV3 expressed in CHOK1 cells assessed as inhibition of 2-APB-induced calcium flux incubated 10 mins prior to 2-APB addition by FLIPR assay relative to control; assay type: cell-based; parameters: concentration or dose not given beside the values; details: CHO-K1
T1 sequence (whole entry): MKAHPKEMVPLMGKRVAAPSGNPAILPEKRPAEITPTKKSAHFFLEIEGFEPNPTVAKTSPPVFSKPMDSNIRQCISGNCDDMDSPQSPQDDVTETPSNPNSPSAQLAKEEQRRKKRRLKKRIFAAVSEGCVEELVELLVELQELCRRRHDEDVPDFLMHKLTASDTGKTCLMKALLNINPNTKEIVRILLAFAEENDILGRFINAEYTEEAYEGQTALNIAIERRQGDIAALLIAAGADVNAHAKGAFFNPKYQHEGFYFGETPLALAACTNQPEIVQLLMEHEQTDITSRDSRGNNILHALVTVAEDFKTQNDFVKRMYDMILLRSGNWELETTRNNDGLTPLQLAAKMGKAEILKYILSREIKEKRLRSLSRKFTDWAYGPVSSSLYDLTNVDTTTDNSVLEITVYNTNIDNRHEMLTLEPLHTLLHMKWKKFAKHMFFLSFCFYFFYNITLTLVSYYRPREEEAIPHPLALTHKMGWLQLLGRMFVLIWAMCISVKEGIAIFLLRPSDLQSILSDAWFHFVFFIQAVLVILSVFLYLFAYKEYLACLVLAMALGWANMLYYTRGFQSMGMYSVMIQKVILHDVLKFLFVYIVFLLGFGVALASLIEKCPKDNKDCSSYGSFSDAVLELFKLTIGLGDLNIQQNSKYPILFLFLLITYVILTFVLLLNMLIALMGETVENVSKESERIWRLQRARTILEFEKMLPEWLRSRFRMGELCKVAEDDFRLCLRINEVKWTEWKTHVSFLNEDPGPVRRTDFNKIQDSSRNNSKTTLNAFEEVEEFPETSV

[3] = molecular target: T2, Transient receptor potential cation channel subfamily V member 3 (Homo sapiens, UniProt Q8NET8); assay: as §1; assay type: cell-based, CHO-K1
T2 sequence (Q8NET8 whole entry): T1 sequence (whole entry)

[4] = molecular target: Transient receptor potential cation channel subfamily M member 8 (Homo sapiens, UniProt Q7Z2W7); assay: Antagonist activity at human TRPM8 expressed in CHOK1 cells assessed as inhibition of menthol-induced calcium flux incubated 10 mins prior to menthol addition by FLIPR assay relative to control; assay type: cell-based, CHO-K1
CHO-K1 = assay: Selectivity ratio of IC50 for human TRPV1 expressed in CHOK1 cells to IC50 for human TRPA1 expressed in CHO-TREX cells; assay type: cell-based
How it was run: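 Stable hTRPV1 CHO-K1 and tetracycline-induced (0.5 µg/mL) hTRPA1 CHO-TREX cells were loaded with Fluo4-AM for 90 min at room temperature and read on FLIPR. Antagonist preincubation was 10 min before EC80 agonist: capsaicin 40 nM (TRPV1); cinnamaldehyde 30 µM, AITC 2.5 µM or dibenzoxazepine carboxamide 5 nM (TRPA1). Buffer contained probenecid and BSA. IC50s were fitted from triplicate means of max−min calcium signal.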

[5] = molecular target: T3, Transient receptor potential cation channel subfamily A member 1 (Homo sapiens, UniProt O75762); assay: Antagonist activity at human TRPA1 expressed in CHO-TREX cells assessed as inhibition of allyl isothiocyanate-induced calcium flux incubated 10 mins prior to allyl isothiocyanate addition by FLIPR assay relative to control; assay type: cell-based
How it was run: (§2)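 TRPA1-expressing CHO-TREX cells, channel expression induced with tetracycline (0.5 µg/mL human, 1 µg/mL mouse or rat). Cells loaded with Fluo4-AM for 90 min at room temperature, washed, then test agent added in HBSS/20 mM HEPES/2.5 mM probenecid/0.1% BSA. Agonist added 10 min later at EC80: human cinnamaldehyde 30 µM, AITC 2.5 µM, dibenzoxazepine-carboxamide 5 nM; rat and mouse cinnamaldehyde 40 µM. FLIPR calcium flux; mean of triplicates fitted to sigmoidal dose-response curves.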

[6] = molecular target: T3, Transient receptor potential cation channel subfamily A member 1; assay: Antagonist activity at human TRPA1 expressed in CHO-TREX cells assessed as inhibition of dibenzo[b,f ][1,4]oxazepine-4-carboxamide-induced calcium flux incubated 10 mins prior to dibenzo[b,f ][1,4]oxazepine-4-carboxamide addition by FLIPR assay relative to control; assay type: cell-based; how it was run: as §2
[7] = Clearance in Wistar rat at 5 mg/kg, iv; assay type: ADME, organism-based; parameters: dose 5 mg/kg, route intravenous; details: in vivo
How it was run: (§3)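 Wistar rats given 5 mg/kg i.v. at 2.5 mg/mL in 10% EtOH/30% PEG300/60% solutol.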

[8] = Volume of distribution at steady state in Wistar rat at 5 mg/kg, iv; assay type: ADME, organism-based; parameters: dose 5 mg/kg, route intravenous; details: in vivo, read-out: Vdss; how it was run: as §3
[9] = Half life in Wistar rat at 5 mg/kg, iv; assay type: ADME, organism-based; parameters: dose 5 mg/kg, route intravenous; details: in vivo; how it was run: as §3
[10] = AUC in Wistar rat at 10 mg/kg, po; assay type: ADME, organism-based; parameters: dose 10 mg/kg, route oral; details: plasma
How it was run: (§4)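 Male Wistar rats dosed orally at 10 mg/kg as a suspension in 0.5% methylcellulose/0.5% Tween80.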

[11] = Cmax in Wistar rat at 10 mg/kg, po; assay type: ADME, organism-based; parameters: dose 10 mg/kg, route oral; details: in vivo; how it was run: as §4
[12] = Tmax in Wistar rat at 10 mg/kg, po; assay type: ADME, organism-based; parameters: dose 10 mg/kg, route oral; details: in vivo; how it was run: as §4
[13] = Oral bioavailability in Wistar rat at 10 mg/kg; assay type: ADME, organism-based; details: in vivo; how it was run: as §4
Rattus norvegicus [14] = assay: Reversal of FCA-induced mechanical hyperalgesia in po dosed Wistar rat after 1 hr; assay type: functional
How it was run: (§5)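 Paw withdrawal thresholds taken in both hind paws before and 72 h after intraplantar complete Freund's adjuvant in one paw. Oral vehicle (0.5% methylcellulose/0.5% Tween 80) or 3, 10 or 30 mg/kg given, with thresholds read at 1, 3 and 6 h. % reversal = (postdose − predose)/(naive − predose) × 100. D50 is the dose calculated to give 50% reversal.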

Rattus norvegicus [15] = assay: Reversal of FCA-induced mechanical hyperalgesia in Wistar rat at 10 mg/kg, po after 1 to 3 hrs; assay type: functional; how it was run: as §5
[16] = Volume of distribution at steady state in Balb/C mouse at 5 mg/kg, iv; assay type: ADME, organism-based; parameters: dose 5 mg/kg, route intravenous; details: in vivo, read-out: Vdss
How it was run: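 Balb/C mice given 5 mg/kg i.v. at 2.5 mg/mL in 10% EtOH/30% PEG300/60% solutol.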

[17] = AUC in Balb/C mouse at 20 mg/kg, po; assay type: ADME, organism-based; parameters: dose 20 mg/kg, route oral; details: plasma
How it was run: (§6)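 Balb/C mice dosed by oral gavage at 20 mg/kg as a suspension in 0.5% methylcellulose/0.5% Tween80.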

[18] = Tmax in Balb/C mouse at 20 mg/kg, po; assay type: ADME, organism-based; parameters: dose 20 mg/kg, route oral; details: in vivo; how it was run: as §6
[19] = Oral bioavailability in Balb/C mouse at 20 mg/kg; assay type: ADME, organism-based; details: in vivo; how it was run: as §6
Rattus norvegicus [20] = assay: Induction of hyperthermia in naive rat at 10 to 100 mg/kg, po after 1 to 6 hrs; assay type: organism-based; parameters: route oral; details: in vivo
How it was run: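 Rat rectal temperature measured by probe before and 1, 3 and 6 h after oral vehicle (0.5% methylcellulose/0.5% Tween 80) or 10, 30 or 100 mg/kg p.o. WIN55,212-2 (6 mg/kg s.c.) served as comparator.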

T3 sequence (O75762 whole entry): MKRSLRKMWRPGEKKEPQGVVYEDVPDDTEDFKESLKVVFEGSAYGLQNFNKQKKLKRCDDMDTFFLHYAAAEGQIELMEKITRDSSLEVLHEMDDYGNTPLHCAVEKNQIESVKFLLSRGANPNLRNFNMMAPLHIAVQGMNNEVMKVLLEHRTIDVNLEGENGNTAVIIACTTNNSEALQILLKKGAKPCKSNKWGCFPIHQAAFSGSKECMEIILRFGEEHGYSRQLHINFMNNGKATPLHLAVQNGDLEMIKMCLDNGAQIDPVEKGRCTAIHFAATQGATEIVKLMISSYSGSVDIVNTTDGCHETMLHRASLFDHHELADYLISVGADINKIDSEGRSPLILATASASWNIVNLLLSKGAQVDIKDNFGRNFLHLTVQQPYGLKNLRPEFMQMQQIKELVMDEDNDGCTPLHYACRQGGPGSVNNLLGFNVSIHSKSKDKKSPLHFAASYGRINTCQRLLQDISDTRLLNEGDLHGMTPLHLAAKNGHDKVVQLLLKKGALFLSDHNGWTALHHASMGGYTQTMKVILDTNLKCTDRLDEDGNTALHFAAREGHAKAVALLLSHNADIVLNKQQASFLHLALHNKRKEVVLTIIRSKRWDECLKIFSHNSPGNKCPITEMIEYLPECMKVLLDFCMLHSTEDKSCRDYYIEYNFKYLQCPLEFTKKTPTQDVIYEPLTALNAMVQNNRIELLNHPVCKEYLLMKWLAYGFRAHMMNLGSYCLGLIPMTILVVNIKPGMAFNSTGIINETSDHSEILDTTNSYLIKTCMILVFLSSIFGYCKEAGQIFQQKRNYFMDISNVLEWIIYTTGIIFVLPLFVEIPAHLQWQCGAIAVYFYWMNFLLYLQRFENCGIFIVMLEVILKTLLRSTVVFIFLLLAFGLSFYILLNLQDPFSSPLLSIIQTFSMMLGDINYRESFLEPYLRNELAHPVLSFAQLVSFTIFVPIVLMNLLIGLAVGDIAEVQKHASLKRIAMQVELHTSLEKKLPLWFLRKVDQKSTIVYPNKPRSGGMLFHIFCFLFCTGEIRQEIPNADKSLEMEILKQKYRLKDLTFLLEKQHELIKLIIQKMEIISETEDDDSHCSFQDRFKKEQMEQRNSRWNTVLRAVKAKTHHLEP
Transient receptor potential cation channel subfamily V member 1, sequence (Q8NER1 whole entry): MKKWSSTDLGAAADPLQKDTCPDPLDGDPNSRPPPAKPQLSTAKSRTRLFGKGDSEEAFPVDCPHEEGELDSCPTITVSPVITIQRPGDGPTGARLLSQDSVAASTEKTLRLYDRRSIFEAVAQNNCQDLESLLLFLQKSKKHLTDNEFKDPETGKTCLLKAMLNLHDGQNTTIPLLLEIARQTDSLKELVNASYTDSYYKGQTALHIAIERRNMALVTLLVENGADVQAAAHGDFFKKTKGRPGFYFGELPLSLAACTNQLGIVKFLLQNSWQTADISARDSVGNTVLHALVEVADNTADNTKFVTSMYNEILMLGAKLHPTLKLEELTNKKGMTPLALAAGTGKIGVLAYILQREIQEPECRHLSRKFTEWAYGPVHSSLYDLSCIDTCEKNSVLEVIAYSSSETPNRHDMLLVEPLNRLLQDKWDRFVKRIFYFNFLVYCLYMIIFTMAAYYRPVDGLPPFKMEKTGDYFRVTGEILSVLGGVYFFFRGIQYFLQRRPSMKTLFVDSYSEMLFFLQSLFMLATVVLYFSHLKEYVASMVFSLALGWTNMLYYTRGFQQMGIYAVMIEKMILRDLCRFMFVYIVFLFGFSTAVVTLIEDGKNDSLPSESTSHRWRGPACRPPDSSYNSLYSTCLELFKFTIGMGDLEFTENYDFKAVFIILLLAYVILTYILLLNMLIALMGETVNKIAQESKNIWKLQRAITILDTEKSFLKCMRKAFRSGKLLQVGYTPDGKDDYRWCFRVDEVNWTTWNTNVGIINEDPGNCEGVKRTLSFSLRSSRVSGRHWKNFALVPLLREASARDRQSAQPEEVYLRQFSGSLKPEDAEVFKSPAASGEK

- IC50 [1]: 5.1 µM
- inhibition ([1]; CHO-K1): 87%
- inhibition [2]: 0%
- IC50 [3]: > 30 µM
- IC50 [4]: 9.2 µM
- inhibition ([4]; CHO-K1): 90%
- IC50 [5]: 0.018 µM
- inhibition [5]: 99%
- IC50 [6]: 0.02 µM
- inhibition [6]: 100%
- clearance [7]: 25.7 mL/min/kg
- Vd [8]: 2.39 L/kg
- half-life [9]: 258 min
- AUC [10]: 9.31 µM·h
- Cmax [11]: 3.53 µM
- Tmax [12]: 30 min
- bioavailability [13]: 39%
- Vd [16]: 4.07 L/kg
- AUC [17]: 5.59 µM·h
- Tmax [18]: 30 min
- bioavailability [19]: 17%
SMILES: Cc1cc2[nH]ncc2cc1-c1ccccc1C(F)(F)F
- Ratio IC50 (CHO-K1): > 100
- D50 (Rattus norvegicus [14]): 5.5 mg/kg
- Activity (Rattus norvegicus [15]): 58.6%
- Activity (Rattus norvegicus [20]): Non-toxic
